Assay results reported in PubChem BioAssay AID743257 (The Scripps Research Institute Molecular Screening Center, 2014).
The campaign covered roughly 2,900 compounds. About 1,900 (66%) were called active. The set was probably picked from earlier hits. A selection follows. Values without a mark were called inactive.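 The calls were made as follows: active = mean inhibition across replicates above the hit cutoff set in the primary screen (cut at about 8.5% in these data); inactive = the rest.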

Molecular target: Disintegrin and metalloproteinase domain-containing protein 17 (Homo sapiens) (UniProt P78536)
Assay: ADAM17 inhibitors, hit retest, confirmation, biochemical, QFRET peptide cleavage (AID 743257);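 also: 0% = DMSO wells and 100% = marimastat wells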
Details: recombinant ADAM17, EDANS/DABCYL QFRET peptide cleavage; at 6.95 µM; active compounds read high
Summary of the method: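 Material: Human ADAM17 enzyme, FRET peptide cleavage | Buffer or medium: 50 mM HEPES pH 7.5, 0.01% Brij | Doses: 6.95 µM compound, single dose | Schedule: 30 min preincubation, 3 h reaction | Technique: Fluorescence at ex 359 nm, em 460 nm | Read-out: Percent inhibition | Benchmarks: DMSO wells and 1 µM marimastat wells as references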

Sequence of Disintegrin and metalloproteinase domain-containing protein 17 (Homo sapiens) (P78536 215-824 limits assumed): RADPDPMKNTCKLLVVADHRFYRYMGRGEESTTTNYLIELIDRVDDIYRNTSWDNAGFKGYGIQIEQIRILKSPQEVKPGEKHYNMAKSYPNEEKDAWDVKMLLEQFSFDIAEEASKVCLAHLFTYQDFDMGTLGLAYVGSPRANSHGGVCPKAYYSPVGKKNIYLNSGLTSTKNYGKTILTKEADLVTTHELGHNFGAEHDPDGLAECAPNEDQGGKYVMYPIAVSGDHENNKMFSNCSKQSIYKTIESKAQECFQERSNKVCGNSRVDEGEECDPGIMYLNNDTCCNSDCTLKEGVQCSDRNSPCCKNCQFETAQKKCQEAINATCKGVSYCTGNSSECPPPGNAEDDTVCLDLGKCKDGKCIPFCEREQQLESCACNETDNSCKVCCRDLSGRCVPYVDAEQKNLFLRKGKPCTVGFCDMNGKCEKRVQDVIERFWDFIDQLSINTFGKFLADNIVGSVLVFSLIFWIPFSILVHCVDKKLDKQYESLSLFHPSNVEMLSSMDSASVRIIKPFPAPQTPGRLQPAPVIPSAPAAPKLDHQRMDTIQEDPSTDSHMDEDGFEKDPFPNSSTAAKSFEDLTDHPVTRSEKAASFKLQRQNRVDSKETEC

| SMILES | inhibition |
| --- | --- |
| COc1ccc(S(=O)(=O)Nc2ccc(O)c(Sc3nc4ccccc4s3)c2)cc1 | 10.7% (active) |
| CC(C)(C)c1ccc(S(=O)(=O)NCC2CCN(C(=O)C(=O)c3cc4ccccc4o3)CC2)cc1 | 15.1% (active) |
| Cc1ccccc1C(=O)Nc1ccccc1Sc1ccccc1 | 8.42% |
| O=C(Nc1ccc(C(=O)NCc2ccccc2Cl)cc1)C1=CSCCO1 | 4.43% |
| CC1(Cc2cccc(C#N)c2)C(=O)Nc2ccc(-c3cccc(C(F)(F)F)c3)cc21 (stereo not given) | 16.4% (active) |
| CCOc1ccccc1C1CC(c2cccc(NS(C)(=O)=O)c2)=NN1C(=O)c1ccccc1 (stereo not given) | 3.69% |
| Cn1nc(C(F)(F)F)c(C(=O)Nc2cccc(C(F)(F)F)c2)c1SCc1ccc(Cl)cc1 | 19.4% (active) |
| O=C(COC(=O)c1ccccc1)Nc1ccccc1Sc1ccccc1 | 10.7% (active) |
| Clc1ccc(C(Cn2ccnc2)OCc2ccsc2Cl)c(Cl)c1 (stereo not given) | 9.7% (active) |
| O=C(COc1ccc(Cl)cc1)N1CCN(c2cccc(C(F)(F)F)c2)CC1 | 9.24% (active) |
| Cc1cc(C)cc(NS(=O)(=O)c2ccc(Oc3ncc(C(F)(F)F)cc3Cl)cc2)c1 | 20.1% (active) |
| Cc1ccc(-n2c(COc3ccccc3)nnc2SCC(=O)Nc2ccc3c(c2)OCCO3)cc1 | 15.9% (active) |
| C[C@@H]1CN([C@H](C)CO)C(=O)c2cc(-c3ccc(F)cc3)cnc2O[C@H]1CN(C)C(=O)c1ccc(F)cc1 | 8.52% |
| O=C(CSc1nc(-c2ccccc2)cs1)Nc1cccc([N+](=O)[O-])c1 | 14.6% (active) |
| Cc1ccc(NC(=S)NNC(=O)CSc2nnc(SCc3ccccc3Cl)s2)cc1 | 13.7% (active) |
| COc1ccccc1C(=O)NCC(=O)OCC(=O)NNC(=O)c1ccc(Br)cc1 | 3.39% |
| Cc1ccc(C)c(NC(=S)NNC(=S)Nc2ccc(C(C)C)cc2)c1 | 17.9% (active) |
| C=CCOc1ccccc1/C=N/NC(=O)Cc1ccccc1 | 2.48% |
| Cc1ccc(S(=O)(=O)N2CCN(C(=O)COC(=O)c3c(C)cc(C)cc3C)CC2)c(C)c1 | 9.17% (active) |
| CCOc1ccc(Nc2nc(Cc3nnc(SCC(=O)c4ccc(C)cc4)o3)cs2)cc1 | 8.23% |
| N/C(Cc1ccc([N+](=O)[O-])cc1)=N\OC(=O)COc1ccc2ccccc2c1 | 6.36% |
| COc1ccc(C(=O)Nc2ccc(C3(C#N)CCCC3)cc2)cc1OC | -0.86% |
| COc1cc(C2CC(=O)N3CN(Cc4ccccc4)CSC3=C2C#N)ccc1OCc1ccccc1 (stereo not given) | 15.8% (active) |
| O=C1/C(=C\c2ccsc2)NC(=S)N1c1ccccc1 | 8.92% (active) |
| CCOc1ccc(-n2c(SCC(=O)Nc3cc(C)c(NC(=O)c4ccccc4)cc3OC)nnc2-c2cccs2)cc1 | 14.6% (active) |
| S=C(NCc1ccc(Cl)cc1)NC12CC3CC(CC(C3)C1)C2 | 11.1% (active) |
| O=C(CSc1nnc(Nc2ccccc2)s1)Nc1cccnc1Cl | 4.72% |
| O=C(NCc1ccccc1)C1=C[C@@H](c2ccc(C(F)(F)F)cc2)C[C@@H](OCc2ccc(CO)cc2)O1 | 21.4% (active) |
| O=C(CN1CCN(c2nc(-c3ccccc3)cs2)CC1)NCc1ccc2c(c1)OCO2 | 12.5% (active) |
| COc1ccc(Cl)cc1NC(=O)COC(=O)C(CC(C)C)N1C(=O)C2CC=CCC2C1=O (stereo not given) | 9.46% (active) |
